Experimental data gathered from unrelated publications.
Each line is one published result; the experiments were not run side by side.
UGT1A4: UDP-glucuronosyltransferase 1A4 (UGT1A4, Homo sapiens, UniProt P22310)
CYP2C19: Cytochrome P450 2C19 (CYP2C19, Homo sapiens, UniProt P33261)

N=C(N)NCc1ccc(NC(=O)c2ccc(C(=O)Nc3ccc(C4=CCN(C(=N)N)CC4)cn3)cc2)cc1
CC50 (NIH3T3; cell growth or viability, MTS; 24 h): 544 µM

[11CH3]Oc1cccc(CCc2cc(O)c(=O)[nH]n2)c1
tracer uptake (ATP-dependent translocase ABCB1 (Abcb1a, Mus musculus, UniProt P21447); mouse, brain; 30 min): 0.23 %ID/g

N=C(N)N1CC=C(c2ccc(NC(=O)c3ccc(C4=CCN(C(=N)N)CC4)cc3)cc2)CC1
CC50 (NIH3T3; cell growth or viability, MTS; 24 h): 41 µM

C[C@@H](Cn1ccc(-c2ccc(C#N)c(Cl)c2)n1)NC(=O)c1cc([C@@H](C)O)[nH]n1
IC50 (UGT1A4; enzyme activity, inhibitor; human, liver microsomes): > 100 µM

NC(=O)C1CCCN1C(=O)Cc1ccc(N(CCCO)Cc2cnc3nc(N)nc(N)c3n2)cc1 (stereo not drawn)
inhibition (CYP2C19; enzyme activity, inhibitor, luciferase; 10 µM): -4.55%

CC(=O)c1cc(C(=O)N[C@@H](C)Cn2ccc(-c3ccc(C#N)c(Cl)c3)n2)[nH]n1
IC50 (UGT1A4; enzyme activity, inhibitor; human, liver microsomes): > 50 µM

COC(=O)C1CCN(C(=O)c2ccc(N(Cc3ccccc3)Cc3cnc4nc(N)nc(N)c4n3)cc2)CC1
inhibition (CYP2C19; enzyme activity, inhibitor, luciferase; 10 µM): 107%

N=C(N)NCc1ccc(NC(=O)c2ccc(C(=O)Nc3cnc(C4=CCN(C(=N)N)CC4)cn3)cc2)cc1
CC50 (NIH3T3; cell growth or viability, MTS; 24 h): > 585 µM

COC(=O)C1CCN(C(=O)c2ccc(NCc3cnc4nc(N)nc(N)c4n3)cn2)CC1
inhibition (CYP2C19; enzyme activity, inhibitor, luciferase; 10 µM): -1.34%

COc1cc2c3c(n(CCCN4CCOCC4)c(=O)c2cc1OC)-c1cc2c(cc1C3=O)OCO2
Cmax (female beagle dog, plasma; intravenous, 10 mg/m², infusion): 75.7 ng/mL

C[C@@H]1C[C@H](c2ccc(Br)cc2)c2c(cc3ccccn23)C(=O)O1 (racemic)
CC50 (HFF-1; cell growth or viability, resazurin; 72 h): 0.92 µM

COC(=O)C1CCN(C(=O)c2ccc(N(CCCO)Cc3cnc4nc(N)nc(N)c4n3)cc2)CC1
inhibition (CYP2C19; enzyme activity, inhibitor, luciferase; 10 µM): -9.48%
